ROMK primary – modulates human ROMK potassium channel activity; Tet-inducible ROMK, thallium flux fluorescence; actives lie on both sides; B-score at 10 µM; AID 1918; 130,000 tested, 2% active; P48048;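 active means signal ratio slope over the read window, or its plate-corrected B-score, at least 3 SD from the plate mean, either direction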;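 further: B-score of the F/F0 ratio slope over 7 to 12 s after thallium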
Target sequence (P48048 whole entry, looked up): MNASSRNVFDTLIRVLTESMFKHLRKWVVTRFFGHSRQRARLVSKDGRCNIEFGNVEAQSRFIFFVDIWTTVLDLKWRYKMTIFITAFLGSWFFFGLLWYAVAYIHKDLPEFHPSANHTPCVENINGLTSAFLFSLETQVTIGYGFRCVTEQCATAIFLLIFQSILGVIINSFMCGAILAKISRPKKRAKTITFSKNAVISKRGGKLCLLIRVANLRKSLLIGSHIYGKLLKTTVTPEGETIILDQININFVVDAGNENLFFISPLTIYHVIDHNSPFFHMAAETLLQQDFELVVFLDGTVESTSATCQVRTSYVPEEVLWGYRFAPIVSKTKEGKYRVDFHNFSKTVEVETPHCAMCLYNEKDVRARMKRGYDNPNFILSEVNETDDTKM
Cl transport mod – KCC2 (human) Cl- transport modulation. Q9H2X9. KCC2 cells, thallium flux FluoZin-2 fluorescence. B-score of Tl+ flux slope (higher = more flux/activation; lower = inhibition) at 10 µM. 190,000 tested, 2.2% active. AID 1456;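 active means thallium flux slope and its plate-corrected score both differing from the plate sample mean at a set confidence after two filtering rounds, in either direction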;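 further: slope of fluorescence scaled to starting intensity during 10 to 20 s after thallium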
bCat nuc transl – alters nuclear translocation of beta-catenin in HeLa cells | nuclear translocation activity, % at 5 µM | AID 1665 | immunofluorescence imaging | 190,000 tested, 0.3% active;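 active means nuclear translocation activity above 50% at 5 µM, with a well cell count of 50 or more; inconclusive means wells under 50 cells across six images, flagged as toxic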;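 further: per-cell ratio of nuclear to cytoplasmic median beta-catenin stain intensity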
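System: HeLa cells, endogenous beta-catenin; compound dosing: 5 µM primary single dose, 0.1% DMSO, 0.02–20 µM confirmation series; incubation: 24 h compound exposure at 37°C, 5% CO2; signal: beta-catenin immunofluorescence imaging with DAPI; evaluation: % activation, nuclear-to-cytoplasmic median beta-catenin signal ratio per cell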
Redox H2O2 prof – compounds producing H2O2 with reducing agent – biochemical, NIH compound library profiling, artefact control for MLSCN library redox annotation, primary screen. DTT-dependent redox cycling H2O2, phenol red/HRP absorbance; 100% = 100 µM peroxide control, 0% = buffer. activation, % at 10 µM. 200,000 tested, 0.03% active. AID 878;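 active means activation of at least 50% relative to the plate's high and low controls in the primary single-dose screen; inactive means activation below 50%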;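 further: compound incubated with DTT at 0.8 mM final as the reducing agent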
MT stabilizer – microtubule stabilizers in HeLa cells | % tubulin-high responders, % at 10 µM | 200,000 tested, 0.83% active | HeLa tubulin immunostaining HCS, 24 h; share of cells brighter than vehicle mean+2SD;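 active means plate Z-score above 3 for both tubulin-high and condensed-nucleus cell shares, with cell loss under 80%, at 10 µM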;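 further: anti alpha tubulin signal scored within the nucleus-defined area of each cell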
KCC2 secondary – confirmation of human KCC2 transport modulators; shares compounds with Cl transport mod; HEK293-KCC2, thallium flux, FluoZin2 fluorescence; active compounds read high; normalised thallium flux (F/F0 slope) at 10 µM; 3,700 tested, 15% active;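 active means thallium flux slope above the same plate's solvent-only control mean plus 3 SD; inconclusive means the two replicate wells disagree; inactive means no significant difference from solvent-only control wells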
KCC2 bumet counter – bumetanide-insensitive thallium flux in KCC2 cells with ouabain, counter-screen; shares compounds with Cl transport mod; HEK293-KCC2 + bumetanide/ouabain, thallium flux FluoZin2; active compounds read high; normalized thallium flux at 10 µM; 3,700 tested, 49% active; AID 1714;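 active means thallium entry rate above the same plate's blocked-transporter control wells by more than 3 SD; inconclusive means the two repeat wells disagree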;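 further: raw slope of fluorescence over initial fluorescence between 10 and 20 s after thallium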
KCC2 sec2 – KCC2 (human) modulation, second secondary assay; 3,700 tested, 23% active; HEK293-KCC2, thallium flux FluoZin2 fluorescence; actives lie on both sides; F/F0 rise rate, 10–20 s post-thallium; shares compounds with Cl transport mod; AID 1715; normalized thallium flux at 10 µM;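 active means thallium flux slope more than 3 SD above or below the plate's solvent-only control mean, mostly below; inconclusive means the two repeat wells disagreed; inactive means no significant shift from solvent-only controls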
HEK293 Tl flux – counter-screen for KCC2 modulators: effect in parental HEK293 cells | shares compounds with Cl transport mod | thallium flux FluoZin2, ouabain; baseline-ratio fluorescence slope, 10–20 s after thallium | thallium flux rate (normalised fluorescence) at 10 µM | 3,700 tested, 46% active | AID 1716;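 active means thallium flux rate significantly above the same plate's solvent-only control wells, beyond their mean plus 3 SD; inconclusive means the two replicate wells gave conflicting results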
KCC2 ouabain – KCC2 (human) modulation, ouabain retest; shares compounds with Cl transport mod; HEK293-KCC2, thallium flux FluoZin2 fluorescence; bidirectional: low = inhibitor, high = activator; raw Tl+ flux slope (below DMSO = inhibition, above = activation) at 10 µM; 3,700 tested, 48% active; AID 1717;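 active means thallium flux slope beyond 3 SD from same-plate DMSO control mean in most replicates, usually higher, sometimes lower; inconclusive means repeat tests gave conflicting results; inactive means no significant difference from controls in most replicates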;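 further: slope of initial-normalized fluorescence between seconds 10 and 20 after thallium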
HEK counter2 – acts in parental HEK cells, second KCC2 counter-screen | shares compounds with Cl transport mod | HEK293 parental, thallium flux FluoZin-2 fluorescence slope | thallium flux slope at 10 µM | 3,700 tested, 33% active;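 active means thallium flux slope above the same plate's solvent-control mean plus 3 SD in both duplicate wells; inconclusive means duplicate wells that disagreed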;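 further: run without ouabain in cells lacking the KCC2 cotransporter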
Each line names hits and unclear results; the compound was inactive in the other large screens (follow-up assays come after a bar, where shown). The list is not random: actives were taken first. Their share in the collection is about 3.7%.

CCOc1ncccc1C(=O)OCCN1C(=O)c2ccccc2C1=O	Cl transport mod 5.8 (no result: ROMK primary) | KCC2 secondary inactive | KCC2 bumet counter inactive | KCC2 sec2 inactive | HEK293 Tl flux inactive | KCC2 ouabain inactive | HEK counter2 inactive
Cc1onc(-c2ccccc2Cl)c1C(=O)NCCN1Cc2ccccc2C1=O	none (no result: Cl transport mod) | KCC2 secondary inactive | KCC2 bumet counter inactive | KCC2 sec2 inactive | HEK293 Tl flux inactive | KCC2 ouabain inactive | HEK counter2 inactive
S=C(NCc1ccco1)N1CCC(c2nc3ccccc3o2)CC1	none (no result: ROMK primary)
CSc1ccccc1C(=O)NCCOc1ccccc1C	none (no result: Cl transport mod)
COC(=O)C/C=N/N=C1/NC(=O)/C(=C/C(=O)O)S1	none (no result: Redox H2O2 prof, MT stabilizer)
C=CCNC(=S)NC(CC(=O)OC)c1ccc2c(c1)OCO2 (stereo not drawn)	none
Cc1ccccc1CN(C)C(C)C(=O)Nc1ccccc1F (stereo not drawn)	none
CCOC(=O)c1ccc(/C=C2/C=C(c3ccccc3)N(c3ccc(Cl)c(C(=O)O)c3)C2=O)cc1	none (no result: ROMK primary, bCat nuc transl)
CS(=O)(=O)Cc1cc(N2CCCC2)nc(-c2ccccc2)n1	none
Cc1[nH]c2ccccc2c1C(=O)COC(=O)CCS(=O)(=O)c1ccccc1Cl	Cl transport mod -3.1 (no result: ROMK primary) | KCC2 secondary inactive | KCC2 bumet counter inconclusive | KCC2 sec2 inactive | HEK293 Tl flux inactive | KCC2 ouabain 0.017 | HEK counter2 inactive
CC(C)(C)OC(=O)N[C@@H](Cc1c[nH]c2ccccc12)c1nnc(SCC(N)=O)o1	none (no result: ROMK primary)
CCOc1ccc2nc(SC3CC(=O)N(c4ccc(OC)cc4OC)C3=O)sc2c1 (stereo not drawn)	Cl transport mod 5.8 | KCC2 secondary inactive | KCC2 bumet counter 0.013 | KCC2 sec2 inactive | HEK293 Tl flux 0.014 | KCC2 ouabain inconclusive | HEK counter2 0.017
Cc1nn2c([nH]c(=O)c3ccccc32)c1C=O	Cl transport mod 3.4 (no result: ROMK primary) | KCC2 secondary inactive | KCC2 bumet counter 0.01 | KCC2 sec2 inactive | HEK293 Tl flux inconclusive | KCC2 ouabain inconclusive | HEK counter2 inactive
COCCNC(=O)/C(=C/c1ccccc1Cl)c1ccccc1	none
CCn1c(CNC(=O)COc2ccc(C(C)C)cc2)nnc1SCC(=O)Nc1cc(F)ccc1C	none (no result: ROMK primary, Cl transport mod) | KCC2 secondary inactive | KCC2 bumet counter inactive | KCC2 sec2 inactive | HEK293 Tl flux inconclusive | KCC2 ouabain 0.017 | HEK counter2 inactive
O=C(NCc1ccccn1)c1cc(S(=O)(=O)N2CCN(c3ccccc3)CC2)ccc1Cl	none (no result: Cl transport mod) | KCC2 secondary inactive | KCC2 bumet counter inactive | KCC2 sec2 0.026 | HEK293 Tl flux inactive | KCC2 ouabain inconclusive | HEK counter2 inactive
O=C(CCc1ccccc1)NC(=S)NCc1ccco1	none
COc1ccc(COc2cc(-c3cccc(OC)c3)nc3ccc(NC(=O)c4ccc(C)cc4)cc23)cc1	none (no result: bCat nuc transl)
CC1=NNC(=O)/C1=C\c1cn(-c2ccccc2)nc1-c1cccs1	bCat nuc transl inconclusive
O=C(C(=O)N1CCN(c2ccc(F)cc2)CC1)c1c[nH]c2ccccc12	Cl transport mod -3.5 | KCC2 secondary inactive | KCC2 bumet counter inactive | KCC2 sec2 0.025 | HEK293 Tl flux inactive | KCC2 ouabain inconclusive | HEK counter2 inactive
Cc1ccc(Nc2nnc(SCc3cc(=O)n4ccsc4n3)s2)c(C)c1	Cl transport mod -7.6 (no result: ROMK primary) | KCC2 secondary inactive | KCC2 bumet counter inactive | KCC2 sec2 inconclusive | HEK293 Tl flux inactive | KCC2 ouabain 0.016 | HEK counter2 inactive
C=C(C)CN(CC)C(=O)CC1C(=O)NCCN1C (stereo not drawn)	none
CCN(CC)S(=O)(=O)c1cccc(NC(=O)C(=O)c2c(-c3ccccc3)cc3ccccn23)c1	Cl transport mod -2.89 | KCC2 secondary inactive | KCC2 bumet counter inactive | KCC2 sec2 inactive | HEK293 Tl flux inactive | KCC2 ouabain inactive | HEK counter2 inactive
COc1cc(NS(=O)(=O)c2ccc(N/C=C\C(=O)c3ccc(F)cc3)cc2)nc(OC)n1	none
Cc1ccc(Nc2nc3ccccc3c(=O)s2)cc1	Cl transport mod 14 | KCC2 secondary 0.011 | KCC2 bumet counter 0.031 | KCC2 sec2 inactive | HEK293 Tl flux 0.013 | KCC2 ouabain 0.034 | HEK counter2 0.011
Cc1ccccc1-n1c(-c2ccc3ccccc3n2)n[nH]c1=S	Cl transport mod 10.8 (no result: ROMK primary, Redox H2O2 prof, MT stabilizer) | KCC2 secondary inactive | KCC2 bumet counter 0.0227 | KCC2 sec2 inactive | HEK293 Tl flux inconclusive | KCC2 ouabain inconclusive | HEK counter2 inactive
Cc1cc(NC(=O)CSc2nc(C(C)C)nc3sc(C)c(C)c23)no1	Cl transport mod 9.3 | KCC2 secondary inconclusive | KCC2 bumet counter 0.034 | KCC2 sec2 inactive | HEK293 Tl flux 0.017 | KCC2 ouabain inconclusive | HEK counter2 0.012
COC(=O)c1cccnc1-n1c(=O)c2cccnc2n(Cc2cccc(C(F)(F)F)c2)c1=O	none
CC(=S)c1c(C)cc2cc(C)ccn12	none
CSCCC(=O)N1CCCC(CNC(=O)c2ccc(-c3ccccc3)cc2)C1 (stereo not drawn)	Cl transport mod -5.8 | KCC2 secondary inactive | KCC2 bumet counter inactive | KCC2 sec2 0.021 | HEK293 Tl flux inactive | KCC2 ouabain 0.013 | HEK counter2 inactive
O=C(Cc1cccs1)N1CCCC(c2nc3c(nnn3Cc3ccccc3Cl)c(=O)[nH]2)C1 (stereo not drawn)	Cl transport mod -3.7 | KCC2 secondary inactive | KCC2 bumet counter inactive | KCC2 sec2 inactive | HEK293 Tl flux inactive | KCC2 ouabain 0.017 | HEK counter2 inactive
Cc1ccc(S(=O)(=O)N2CCN(c3ccc(C(=O)N4CCOCC4)cc3[N+](=O)[O-])CC2)cc1	none (no result: ROMK primary)
Cc1ccc(S(C)(=O)=N/C=C2\C(=O)c3sccc3N(C)S2(=O)=O)cc1 (stereo not drawn)	none (no result: ROMK primary, Redox H2O2 prof, MT stabilizer)
C=CCNC(=S)NC(=O)c1oc2ccccc2c1C	Cl transport mod 11 | KCC2 secondary inactive | KCC2 bumet counter 0.035 | KCC2 sec2 inactive | HEK293 Tl flux 0.021 | KCC2 ouabain 0.042 | HEK counter2 0.012

From PubChem BioAssay
